From ChEMBL document CHEMBL1156681, “Synthesis, anti-bacterial, anti-asthmatic and anti-diabetic activities of novel N-substituted-2-(4-phenylethynyl-phenyl)-1H-benzimidazoles and N-substituted 2[4-(4,4-dimethyl-thiochroman-6-yl-ethynyl)-phenyl)-1H-benzimidazoles” (2008)
Values after ≈ are worked out from the molar mass of the structure shown. Active and inactive are the calls of the source. No cut-off for these calls is given here.

Legend:
[1] = target: T1, Tyrosine-protein phosphatase non-receptor type 1 (Homo sapiens) (UniProt P18031); assay: Inhibition of human recombinant PTP1B at 30 uM after 30 mins relative to control
T1 sequence (whole entry): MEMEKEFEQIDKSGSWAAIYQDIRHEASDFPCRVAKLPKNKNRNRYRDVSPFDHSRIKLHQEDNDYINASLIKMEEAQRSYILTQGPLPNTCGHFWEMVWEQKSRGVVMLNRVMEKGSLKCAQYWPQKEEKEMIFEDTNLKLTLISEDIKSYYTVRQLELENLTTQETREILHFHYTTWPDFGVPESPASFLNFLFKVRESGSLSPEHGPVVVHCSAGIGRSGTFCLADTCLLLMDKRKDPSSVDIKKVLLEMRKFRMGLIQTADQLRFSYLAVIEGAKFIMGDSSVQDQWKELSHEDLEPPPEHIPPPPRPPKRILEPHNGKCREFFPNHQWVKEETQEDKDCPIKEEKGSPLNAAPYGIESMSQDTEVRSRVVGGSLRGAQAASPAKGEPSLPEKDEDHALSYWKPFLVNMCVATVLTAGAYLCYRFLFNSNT
Procedure, shortened: (§1)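 In-house human recombinant PTP-1B (~35 ng) was assayed with p-nitrophenyl phosphate in 25 mM Hepes, 3 mM DTT and 1 mM EDTA, pH 7.4, with DMSO at ≤1%. Absorbance at 405 nm was monitored continuously at 30 °C for 30 min, then NaOH was added and 405 nm read again. Activity was expressed as % of control, and % inhibition as 100 minus activity.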

[2] = test system: Staphylococcus aureus; assay: Antibacterial activity against Staphylococcus aureus at 0.1 ug/ml after 48 hrs by tube dilution method; type: functional, organism-based
Procedure, shortened: (§2)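 Compounds dissolved in DMSO and tested by tube dilution at […]. Tubes were incubated at 37 °C for 48 h. Growth was scored against the DMSO control as poor, medium or confluent (no inhibition). MIC was taken from the dilution series. Cephalexin served as the reference antibacterial and DMSO as the solvent control.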

[3] = test system: Staphylococcus aureus; assay: Antibacterial activity against Staphylococcus aureus at 1 ug/ml after 48 hrs by tube dilution method; type: functional, organism-based; procedure, shortened: as §2
[4] = test system: Staphylococcus aureus; assay: Antibacterial activity against Staphylococcus aureus at 10 ug/ml after 48 hrs by tube dilution method; type: functional, organism-based; procedure, shortened: as §2
[5] = test system: Staphylococcus aureus; assay: Antibacterial activity against Staphylococcus aureus at 100 ug/ml after 48 hrs by tube dilution method; type: functional, organism-based; procedure, shortened: as §2
[6] = test system: Staphylococcus aureus; assay: Antibacterial activity against Staphylococcus aureus at 500 ug/ml after 48 hrs by tube dilution method; type: functional, organism-based; procedure, shortened: as §2
[7] = test system: Staphylococcus aureus; assay: Antibacterial activity against Staphylococcus aureus after 48 hrs by tube dilution method; type: functional; procedure, shortened: as §2
[8] = test system: Salmonella typhimurium; assay: Antibacterial activity against Salmonella Typhimurium at 0.1 ug/ml after 48 hrs by tube dilution method; type: functional, organism-based; conditions: Salmonella enterica subsp. enterica serovar Typhimurium; procedure, shortened: as §2
[9] = test system: Salmonella typhimurium; assay: Antibacterial activity against Salmonella Typhimurium at 1 ug/ml after 48 hrs by tube dilution method; type: functional, organism-based; conditions: Salmonella enterica subsp. enterica serovar Typhimurium; procedure, shortened: as §2
[10] = test system: Salmonella typhimurium; assay: Antibacterial activity against Salmonella Typhimurium at 10 ug/ml after 48 hrs by tube dilution method; type: functional, organism-based; conditions: Salmonella enterica subsp. enterica serovar Typhimurium; procedure, shortened: as §2
[11] = test system: Salmonella typhimurium; assay: Antibacterial activity against Salmonella Typhimurium at 100 ug/ml after 48 hrs by tube dilution method; type: functional, organism-based; conditions: Salmonella enterica subsp. enterica serovar Typhimurium; procedure, shortened: as §2
[12] = test system: Salmonella typhimurium; assay: Antibacterial activity against Salmonella Typhimurium at 500 ug/ml after 48 hrs by tube dilution method; type: functional, organism-based; conditions: Salmonella enterica subsp. enterica serovar Typhimurium; procedure, shortened: as §2
[13] = test system: Salmonella typhimurium; assay: Antibacterial activity against Salmonella Typhimurium after 48 hrs by tube dilution method; type: functional, Salmonella enterica subsp. enterica serovar Typhimurium; conditions: Salmonella enterica; procedure, shortened: as §2
[14] = target: T2, Phosphodiesterase 4 (Homo sapiens) (UniProt P27815+Q08499+Q07343+Q08493); assay: Inhibition of human PDE4 at 1 uM after 20 mins; type: protein assay
[15] = target: Dipeptidyl peptidase 4 (Homo sapiens) (UniProt P27487); assay: Inhibition of human recombinant DPP4 at 0.3 uM after 30 mins relative to control
Dipeptidyl peptidase 4 (Homo sapiens), sequence (P27487 whole entry, looked up): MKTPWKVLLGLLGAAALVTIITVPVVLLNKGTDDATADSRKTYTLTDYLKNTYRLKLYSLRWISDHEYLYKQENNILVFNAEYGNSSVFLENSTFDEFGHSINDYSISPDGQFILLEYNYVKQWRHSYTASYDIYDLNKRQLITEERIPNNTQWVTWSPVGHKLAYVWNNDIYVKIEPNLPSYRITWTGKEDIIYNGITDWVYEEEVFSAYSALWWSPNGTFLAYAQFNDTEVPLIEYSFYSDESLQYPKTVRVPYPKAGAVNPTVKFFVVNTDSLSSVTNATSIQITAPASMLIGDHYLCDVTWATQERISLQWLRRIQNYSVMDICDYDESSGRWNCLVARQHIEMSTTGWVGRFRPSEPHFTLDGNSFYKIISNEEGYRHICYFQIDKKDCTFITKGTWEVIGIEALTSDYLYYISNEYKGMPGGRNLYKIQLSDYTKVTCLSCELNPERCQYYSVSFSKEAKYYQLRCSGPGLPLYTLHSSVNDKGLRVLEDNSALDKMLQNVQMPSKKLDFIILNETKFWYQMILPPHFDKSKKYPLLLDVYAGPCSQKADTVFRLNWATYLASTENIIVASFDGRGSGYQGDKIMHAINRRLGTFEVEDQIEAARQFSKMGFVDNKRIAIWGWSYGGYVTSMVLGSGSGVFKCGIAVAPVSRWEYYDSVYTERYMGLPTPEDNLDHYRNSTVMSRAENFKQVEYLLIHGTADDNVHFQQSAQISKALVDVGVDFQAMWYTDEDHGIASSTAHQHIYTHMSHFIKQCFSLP
Procedure, shortened: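 Recombinant human DPP-IV (10 ng) was run in 25 mM Tris pH 7.4, 140 mM NaCl, 10 mM KCl and 1% BSA with Gly-Pro-AMC substrate. Compounds in DMSO were added, and AMC release was followed kinetically at 30 °C for 30 min (ex 380 / em 460 nm). Percent inhibition was calculated against the solvent-only control.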

[16] = test system: Staphylococcus aureus; assay: Antibacterial activity against Staphylococcus aureus at 200 ug/ml after 48 hrs by tube dilution method; type: functional, organism-based; procedure, shortened: as §2
[17] = test system: Salmonella typhimurium; assay: Antibacterial activity against Salmonella Typhimurium at 200 ug/ml after 48 hrs by tube dilution method; type: functional, organism-based; conditions: Salmonella enterica subsp. enterica serovar Typhimurium; procedure, shortened: as §2
[18] = target: T1, Tyrosine-protein phosphatase non-receptor type 1 (Homo sapiens); assay: Inhibition of human recombinant PTP1B at 0.3 uM after 30 mins relative to control; procedure, shortened: as §1
[19] = target: T2, Phosphodiesterase 4 (Homo sapiens); conditions: 0.075 uM

Row | inhibition [1] [%] | MIC [7] [µg/mL] | MIC [13] [µg/mL] | inhibition [14] [%] | inhibition [15] [%] | inhibition [18] [%] | inhibition [19] [%] | Structure (SMILES) | Activity [2] | Activity [3] | Activity [4] | Activity [5] | Activity [6] | Activity [8] | Activity [9] | Activity [10] | Activity [11] | Activity [12] | Activity [16] | Activity [17]
1 | 17.4 | 500 (≈ 1270 µM) | 500 (≈ 1270 µM) | 17.2 | 0 | – | – | CC(C)COC(=O)n1c(-c2ccc(C#Cc3ccccc3)cc2)nc2ccccc21 | inactive | inactive | inactive | inactive | Active | inactive | inactive | inactive | inactive | Active | – | –
2 | – | 10 (≈ 28.8 µM) | 200 (≈ 576 µM) | – | – | – | – | CC1=C(C(=O)O)N2C(=O)[C@@H](NC(=O)[C@H](N)c3ccccc3)[C@H]2SC1 [CEPHALEXIN ANHYDROUS] | inactive | inactive | Active | Active | Active | inactive | inactive | – | – | Active | Active | Active
3 | – | – | – | – | – | 49.1 | – | C=C(O)CN(c1ccccc1C(=O)O)C(CCC(=O)N[C@@H](CCSC)C(=O)O)CNC(=O)C(Cc1cccc(CC)c1)NC(C)=O (some centres undefined) | – | – | – | – | – | – | – | – | – | – | – | –
4 | 2.2 | 500 (≈ 1550 µM) | 500 (≈ 1550 µM) | 13.5 | 0 | – | – | CCn1c(-c2ccc(C#Cc3ccccc3)cc2)nc2ccccc21 | inactive | inactive | inactive | inactive | Active | inactive | inactive | inactive | inactive | Active | – | –
5 | 5.84 | 500 (≈ 1270 µM) | 500 (≈ 1270 µM) | 16.2 | 0 | – | – | CCCCOC(=O)n1c(-c2ccc(C#Cc3ccccc3)cc2)nc2ccccc21 | inactive | inactive | inactive | inactive | Active | inactive | inactive | inactive | inactive | Active | – | –
6 | – | – | – | – | – | – | 45.3 | COc1ccc([C@]2(C#N)CC[C@@H](C(=O)O)CC2)cc1OC1CCCC1 | – | – | – | – | – | – | – | – | – | – | – | –
